ChEMBL document CHEMBL1275351, “Novel spirotetracyclic zwitterionic dual H(1)/5-HT(2A) receptor antagonists for the treatment of sleep disorders” (J Med Chem, 2010)

biological target: T1, 5-hydroxytryptamine receptor 2C (Homo sapiens, UniProt P28335); assay: Antagonist activity at human 5HT2C receptor expressed in human SH-SY5Y cells by FLIPR assay; type: functional, cell-based; details: not given
T1 sequence (P28335 whole entry): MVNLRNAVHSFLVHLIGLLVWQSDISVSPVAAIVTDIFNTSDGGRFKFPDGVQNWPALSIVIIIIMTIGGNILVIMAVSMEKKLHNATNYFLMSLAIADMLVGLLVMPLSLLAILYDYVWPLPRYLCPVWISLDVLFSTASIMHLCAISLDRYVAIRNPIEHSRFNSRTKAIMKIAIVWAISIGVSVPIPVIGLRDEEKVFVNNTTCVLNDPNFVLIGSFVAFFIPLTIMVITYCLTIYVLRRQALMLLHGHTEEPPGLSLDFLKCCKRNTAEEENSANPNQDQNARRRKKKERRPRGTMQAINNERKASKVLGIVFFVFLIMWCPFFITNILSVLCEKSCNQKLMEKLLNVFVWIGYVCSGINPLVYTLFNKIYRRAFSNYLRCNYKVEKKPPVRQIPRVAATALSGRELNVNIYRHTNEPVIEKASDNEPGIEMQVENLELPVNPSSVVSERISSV

Row | Compound | Ki
1 | O=C(O)C1=CCN(C2CCC3(Cc4ccccc4Oc4ccccc43)C2)CC1 (configuration not stated) | 1000 nM
2 | O=C(O)C1(F)CCN(C2CC[C@]3(Cc4ccccc4Cc4ccccc43)C2)CC1 (some centres not stated) | 1000 nM
3 | CN(C)C1CC[C@]2(Cc3ccccc3Cc3ccccc32)C1 (some centres not stated) | 7.94 nM

tested on: not listed separately; assay: Half life in Sprague-Dawley rat at 1 mg/kg, iv and 3 mg/kg, po; type: ADME, organism-based; details: in vivo
In short: (§1)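 Male Sprague-Dawley rats, cassette dosing. Compounds were given as an iv bolus and as an oral suspension. Blood samples were taken at intervals up to 24 h, processed by protein precipitation and analysed by HPLC-MS/MS.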

Row | Compound | half-life
4 | O=C(O)C1=CCN(C2CCC3(Cc4ccccc4Oc4ccccc43)C2)CC1 (configuration not stated) | 3 h
5 | O=C(O)C1(F)CCN(C2CC[C@]3(Cc4ccccc4Cc4ccccc43)C2)CC1 (some centres not stated) | 1.2 h

biological target: not listed separately; assay: Selectivity ratio of pKi for human alpha1A adrenergic receptor to pKi for human Alpha-1B adrenergic receptor; details: not given

Row | Compound | pKi
6 | CN(C)C1CC[C@]2(Cc3ccccc3Cc3ccccc32)C1 (some centres not stated) | < 6

biological target: Cytochrome P450 3A4 (Homo sapiens, UniProt P08684); assay: Inhibition of human CYP3A4 transfected in bactosome expression system by spectrofluorimetry; type: ADME; details: not given
In short: (§2)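 Recombinant human CYP Bactosomes (0.1 mg/mL) in 50 mM phosphate buffer, pH 7.4. Compound at 0.1-10 μM was preincubated with fluorogenic substrate for 10 min at 37 °C, and the reaction was started with an NADPH regenerating system. Metabolite fluorescence was followed for 10 min. Substrates: 1A2 ethoxyresorufin 0.5 μM; 2C9 FCA 50 μM; 2C19 BMC 10 μM; 2D6 MMC 10 μM; 3A4 DEF 1 μM or 7-BQ 25 μM. Run in triplicate.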

Chain of Cytochrome P450 3A4 (P08684 whole entry): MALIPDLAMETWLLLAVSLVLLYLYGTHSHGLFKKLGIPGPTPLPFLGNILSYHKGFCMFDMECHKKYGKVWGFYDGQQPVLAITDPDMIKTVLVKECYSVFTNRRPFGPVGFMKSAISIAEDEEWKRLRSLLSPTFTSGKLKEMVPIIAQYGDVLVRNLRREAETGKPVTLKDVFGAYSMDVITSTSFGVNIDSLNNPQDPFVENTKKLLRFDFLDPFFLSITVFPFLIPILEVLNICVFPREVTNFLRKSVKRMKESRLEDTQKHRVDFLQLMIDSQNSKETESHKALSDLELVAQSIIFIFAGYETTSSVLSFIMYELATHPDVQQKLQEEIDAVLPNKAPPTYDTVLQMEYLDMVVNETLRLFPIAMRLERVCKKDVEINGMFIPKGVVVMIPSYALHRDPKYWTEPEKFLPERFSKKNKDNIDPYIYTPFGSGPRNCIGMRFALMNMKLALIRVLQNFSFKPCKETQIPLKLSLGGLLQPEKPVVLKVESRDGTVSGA

Row | Compound | IC50
7 | O=C(O)C1=CCN(C2CCC3(Cc4ccccc4Oc4ccccc43)C2)CC1 (configuration not stated) | > 10000 nM
8 | O=C(O)C1(F)CCN(C2CC[C@]3(Cc4ccccc4Cc4ccccc43)C2)CC1 (some centres not stated) | > 10000 nM

tested on: not listed separately; assay: Blood clearance in Sprague-Dawley rat at 1 mg/kg, iv and 3 mg/kg, po; type: ADME, organism-based; details: whole blood; in short: as §1

Row | Compound | clearance
9 | O=C(O)C1=CCN(C2CCC3(Cc4ccccc4Oc4ccccc43)C2)CC1 (configuration not stated) | 16 mL/min/kg
10 | O=C(O)C1(F)CCN(C2CC[C@]3(Cc4ccccc4Cc4ccccc43)C2)CC1 (some centres not stated) | 61 mL/min/kg

biological target: 5-hydroxytryptamine receptor 2B (Homo sapiens, UniProt P41595); assay: Antagonist activity at human 5HT2B receptor expressed in human SH-SY5Y cells by FLIPR assay; details: not given
Sequence (P41595 whole entry): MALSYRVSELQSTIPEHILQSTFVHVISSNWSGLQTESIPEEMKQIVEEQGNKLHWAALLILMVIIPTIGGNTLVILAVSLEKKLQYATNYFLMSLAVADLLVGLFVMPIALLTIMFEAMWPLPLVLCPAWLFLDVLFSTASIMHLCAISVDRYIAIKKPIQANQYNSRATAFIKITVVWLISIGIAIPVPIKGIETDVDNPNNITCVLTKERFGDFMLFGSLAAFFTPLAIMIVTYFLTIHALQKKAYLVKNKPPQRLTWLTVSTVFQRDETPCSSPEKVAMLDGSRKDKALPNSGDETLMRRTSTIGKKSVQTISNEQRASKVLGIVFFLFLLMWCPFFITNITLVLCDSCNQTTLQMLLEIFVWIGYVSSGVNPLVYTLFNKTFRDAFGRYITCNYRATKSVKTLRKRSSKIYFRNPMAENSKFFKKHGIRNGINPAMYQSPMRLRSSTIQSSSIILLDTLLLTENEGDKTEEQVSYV

Row | Compound | Ki
11 | O=C(O)C1=CCN(C2CCC3(Cc4ccccc4Oc4ccccc43)C2)CC1 (configuration not stated) | > 2000 nM
12 | O=C(O)C1(F)CCN(C2CC[C@]3(Cc4ccccc4Cc4ccccc43)C2)CC1 (some centres not stated) | > 2000 nM
13 | CN(C)C1CC[C@]2(Cc3ccccc3Cc3ccccc32)C1 (some centres not stated) | 15.8 nM

biological target: Histamine H1 receptor (Rattus norvegicus, UniProt P31390); assay: Displacement of [3H]pyrilamine from histamine H1 receptor in Sprague-Dawley rat cortical membrane by liquid scintillation counting; details: not given
In short: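 Cerebral cortex membranes from male Sprague-Dawley rats (200-250 g), 150 μg/well. Incubated with 0.6 nM [3H]pyrilamine in 50 mM HEPES, pH 7.4, for 2 h at room temperature. Filtered on PEI-soaked GF/B and counted by scintillation. Nonspecific binding with 10 μM cetirizine. Ki by Cheng-Prusoff; mean of two experiments in duplicate.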

Chain of Histamine H1 receptor (Rattus norvegicus, UniProt P31390) (P31390 whole entry): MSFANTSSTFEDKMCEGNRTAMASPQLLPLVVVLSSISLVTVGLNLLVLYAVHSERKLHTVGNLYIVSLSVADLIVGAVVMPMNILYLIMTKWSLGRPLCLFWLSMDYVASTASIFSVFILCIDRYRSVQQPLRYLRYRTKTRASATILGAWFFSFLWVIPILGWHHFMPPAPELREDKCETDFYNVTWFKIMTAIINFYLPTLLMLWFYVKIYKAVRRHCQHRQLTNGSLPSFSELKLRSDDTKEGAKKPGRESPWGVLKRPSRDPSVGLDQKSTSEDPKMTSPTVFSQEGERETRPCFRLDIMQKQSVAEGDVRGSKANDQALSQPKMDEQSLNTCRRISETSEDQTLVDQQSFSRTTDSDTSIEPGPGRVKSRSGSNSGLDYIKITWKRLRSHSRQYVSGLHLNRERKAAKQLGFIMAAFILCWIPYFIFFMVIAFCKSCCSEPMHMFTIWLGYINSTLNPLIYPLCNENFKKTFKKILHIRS

Row | Compound | Ki
14 | O=C(O)C1=CCN(C2CCC3(Cc4ccccc4Oc4ccccc43)C2)CC1 (configuration not stated) | 20 nM
15 | O=C(O)C1(F)CCN(C2CC[C@]3(Cc4ccccc4Cc4ccccc43)C2)CC1 (some centres not stated) | 12.3 nM

tested on: not listed separately; assay: Volume of distribution at steady state in Sprague-Dawley rat at 1 mg/kg, iv and 3 mg/kg, po; type: ADME, organism-based; details: in vivo, read-out: Vdss; in short: as §1

Row | Compound | Vd
16 | O=C(O)C1=CCN(C2CCC3(Cc4ccccc4Oc4ccccc43)C2)CC1 (configuration not stated) | 2.7 L/kg
17 | O=C(O)C1(F)CCN(C2CC[C@]3(Cc4ccccc4Cc4ccccc43)C2)CC1 (some centres not stated) | 3.8 L/kg

tested on: not listed separately; assay: Fraction unbound in rat brain; type: ADME, tissue-based; details: not given

Row | Compound | fraction unbound
18 | O=C(O)C1=CCN(C2CCC3(Cc4ccccc4Oc4ccccc43)C2)CC1 (configuration not stated) | 0.027
19 | O=C(O)C1(F)CCN(C2CC[C@]3(Cc4ccccc4Cc4ccccc43)C2)CC1 (some centres not stated) | 0.02

tested on: not listed separately; assay: Fraction unbound in rat blood; type: ADME, tissue-based; details: not given

Row | Compound | fraction unbound
20 | O=C(O)C1=CCN(C2CCC3(Cc4ccccc4Oc4ccccc43)C2)CC1 (configuration not stated) | 0.103
21 | O=C(O)C1(F)CCN(C2CC[C@]3(Cc4ccccc4Cc4ccccc43)C2)CC1 (some centres not stated) | 0.084

biological target: 5-hydroxytryptamine receptor 2A (Homo sapiens, UniProt P28223); assay: Antagonist activity at human 5HT2A receptor expressed in HEK cells assessed as inhibition of intracellular calcium accumulation by aequorin assay; type: functional, cell-based, HEK293; details: not given
Sequence (P28223 whole entry): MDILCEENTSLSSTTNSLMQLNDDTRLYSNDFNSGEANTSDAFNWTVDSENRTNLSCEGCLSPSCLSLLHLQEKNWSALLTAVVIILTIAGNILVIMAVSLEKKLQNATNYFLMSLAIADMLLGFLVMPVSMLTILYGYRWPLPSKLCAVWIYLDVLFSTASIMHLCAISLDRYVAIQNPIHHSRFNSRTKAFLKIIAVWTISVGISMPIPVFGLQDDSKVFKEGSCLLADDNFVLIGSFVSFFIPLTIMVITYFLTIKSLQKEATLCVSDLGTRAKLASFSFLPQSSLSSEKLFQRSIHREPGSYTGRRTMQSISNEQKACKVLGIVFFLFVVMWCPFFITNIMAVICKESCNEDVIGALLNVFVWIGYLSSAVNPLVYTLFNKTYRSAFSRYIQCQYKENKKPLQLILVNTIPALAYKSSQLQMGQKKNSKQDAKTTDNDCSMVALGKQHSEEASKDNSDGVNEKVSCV

Row | Compound | Ki
22 | O=C(O)C1=CCN(C2CCC3(Cc4ccccc4Oc4ccccc43)C2)CC1 (configuration not stated) | 25.1 nM
23 | O=C(O)C1(F)CCN(C2CC[C@]3(Cc4ccccc4Cc4ccccc43)C2)CC1 (some centres not stated) | 50.1 nM
24 | CN(C)C1CC[C@]2(Cc3ccccc3Cc3ccccc32)C1 (some centres not stated) | 12.6 nM

biological target: Cytochrome P450 2D6 (Homo sapiens, UniProt P10635); assay: Inhibition of human CYP2D6 transfected in bactosome expression system by spectrofluorimetry; type: ADME; details: not given; in short: as §2
Sequence (P10635 whole entry): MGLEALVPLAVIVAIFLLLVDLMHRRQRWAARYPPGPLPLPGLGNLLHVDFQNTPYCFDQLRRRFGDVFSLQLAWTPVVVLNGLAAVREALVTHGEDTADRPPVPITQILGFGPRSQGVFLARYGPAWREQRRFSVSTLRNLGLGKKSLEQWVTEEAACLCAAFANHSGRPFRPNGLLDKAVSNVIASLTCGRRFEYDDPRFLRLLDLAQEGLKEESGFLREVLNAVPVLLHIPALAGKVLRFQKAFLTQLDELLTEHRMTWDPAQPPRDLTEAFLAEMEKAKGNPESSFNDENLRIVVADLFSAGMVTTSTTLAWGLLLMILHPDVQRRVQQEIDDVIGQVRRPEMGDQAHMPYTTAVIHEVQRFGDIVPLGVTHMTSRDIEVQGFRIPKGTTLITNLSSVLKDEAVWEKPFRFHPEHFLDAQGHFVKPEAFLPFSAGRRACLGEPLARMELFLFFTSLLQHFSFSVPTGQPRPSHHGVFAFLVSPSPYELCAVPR

Row | Compound | IC50
25 | O=C(O)C1=CCN(C2CCC3(Cc4ccccc4Oc4ccccc43)C2)CC1 (configuration not stated) | > 10000 nM
26 | O=C(O)C1(F)CCN(C2CC[C@]3(Cc4ccccc4Cc4ccccc43)C2)CC1 (some centres not stated) | > 10000 nM

tested on: not listed separately; assay: Oral bioavailability in Sprague-Dawley rat at 3 mg/kg; type: ADME, organism-based; details: in vivo; in short: as §1

Row | Compound | bioavailability
27 | O=C(O)C1=CCN(C2CCC3(Cc4ccccc4Oc4ccccc43)C2)CC1 (configuration not stated) | 37%
28 | O=C(O)C1(F)CCN(C2CC[C@]3(Cc4ccccc4Cc4ccccc43)C2)CC1 (some centres not stated) | 22%

biological target: Cytochrome P450 2C9 (Homo sapiens, UniProt P11712); assay: Inhibition of human CYP2C9 transfected in bactosome expression system by spectrofluorimetry; type: ADME; details: not given; in short: as §2
Sequence (P11712 whole entry): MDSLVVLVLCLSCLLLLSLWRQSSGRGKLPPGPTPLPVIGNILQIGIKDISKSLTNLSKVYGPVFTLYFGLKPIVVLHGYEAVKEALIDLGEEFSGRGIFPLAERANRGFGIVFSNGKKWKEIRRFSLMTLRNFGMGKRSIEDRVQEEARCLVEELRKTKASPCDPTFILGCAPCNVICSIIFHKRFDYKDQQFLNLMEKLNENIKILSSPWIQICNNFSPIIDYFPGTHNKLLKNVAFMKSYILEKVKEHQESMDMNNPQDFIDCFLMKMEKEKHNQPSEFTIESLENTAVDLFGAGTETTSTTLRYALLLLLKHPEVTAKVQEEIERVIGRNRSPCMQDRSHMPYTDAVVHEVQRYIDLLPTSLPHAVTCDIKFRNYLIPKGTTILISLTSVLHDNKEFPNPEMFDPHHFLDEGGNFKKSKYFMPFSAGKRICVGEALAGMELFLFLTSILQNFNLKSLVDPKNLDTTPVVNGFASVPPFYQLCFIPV

Row | Compound | IC50
29 | O=C(O)C1=CCN(C2CCC3(Cc4ccccc4Oc4ccccc43)C2)CC1 (configuration not stated) | > 10000 nM
30 | O=C(O)C1(F)CCN(C2CC[C@]3(Cc4ccccc4Cc4ccccc43)C2)CC1 (some centres not stated) | > 10000 nM

biological target: T2, Cytochrome P450 1A2 (Homo sapiens, UniProt P05177); assay: Inhibition of human CYP1A2 transfected in bactosome expression system by spectrofluorimetry; type: ADME; details: not given; in short: as §2
T2 sequence (P05177 whole entry): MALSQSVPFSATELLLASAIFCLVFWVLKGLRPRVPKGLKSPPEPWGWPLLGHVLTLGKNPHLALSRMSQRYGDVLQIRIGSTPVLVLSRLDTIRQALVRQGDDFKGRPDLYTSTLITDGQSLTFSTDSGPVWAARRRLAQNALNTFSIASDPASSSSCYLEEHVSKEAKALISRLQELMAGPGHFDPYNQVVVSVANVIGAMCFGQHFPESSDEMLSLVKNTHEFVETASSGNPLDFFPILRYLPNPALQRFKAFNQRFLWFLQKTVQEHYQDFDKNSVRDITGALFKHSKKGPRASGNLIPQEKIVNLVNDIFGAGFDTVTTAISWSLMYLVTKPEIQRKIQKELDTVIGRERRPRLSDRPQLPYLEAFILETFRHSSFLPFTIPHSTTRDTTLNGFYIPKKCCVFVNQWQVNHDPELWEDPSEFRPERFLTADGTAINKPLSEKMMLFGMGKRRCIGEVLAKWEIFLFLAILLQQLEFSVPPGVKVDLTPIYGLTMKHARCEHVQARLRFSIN

Row | Compound | IC50
31 | O=C(O)C1=CCN(C2CCC3(Cc4ccccc4Oc4ccccc43)C2)CC1 (configuration not stated) | > 10000 nM
32 | O=C(O)C1(F)CCN(C2CC[C@]3(Cc4ccccc4Cc4ccccc43)C2)CC1 (some centres not stated) | > 10000 nM

tested on: not listed separately; assay: Ratio of drug level in brain to blood in Sprague-Dawley rat at 1 mg/kg, iv and 3 mg/kg, po; type: ADME, organism-based; details: read-out: BBR
In short: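 Male Sprague-Dawley rats, cassette dosing, iv bolus or oral suspension. Blood and brain levels were measured by protein precipitation and HPLC-MS/MS. Brain:blood ratio was taken from AUC0-8h after oral dosing, or at 1 h after iv dosing for one compound.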

Row | Compound | Kp
33 | O=C(O)C1=CCN(C2CCC3(Cc4ccccc4Oc4ccccc43)C2)CC1 (configuration not stated) | 1.8
34 | O=C(O)C1(F)CCN(C2CC[C@]3(Cc4ccccc4Cc4ccccc43)C2)CC1 (some centres not stated) | 0.1

biological target: Histamine H1 receptor (Homo sapiens, UniProt P35367); assay: Antagonist activity against human histamine H1 receptor expressed in CHO cells by FLIPR assay; type: functional, cell-based; details: not given
Sequence (P35367 whole entry): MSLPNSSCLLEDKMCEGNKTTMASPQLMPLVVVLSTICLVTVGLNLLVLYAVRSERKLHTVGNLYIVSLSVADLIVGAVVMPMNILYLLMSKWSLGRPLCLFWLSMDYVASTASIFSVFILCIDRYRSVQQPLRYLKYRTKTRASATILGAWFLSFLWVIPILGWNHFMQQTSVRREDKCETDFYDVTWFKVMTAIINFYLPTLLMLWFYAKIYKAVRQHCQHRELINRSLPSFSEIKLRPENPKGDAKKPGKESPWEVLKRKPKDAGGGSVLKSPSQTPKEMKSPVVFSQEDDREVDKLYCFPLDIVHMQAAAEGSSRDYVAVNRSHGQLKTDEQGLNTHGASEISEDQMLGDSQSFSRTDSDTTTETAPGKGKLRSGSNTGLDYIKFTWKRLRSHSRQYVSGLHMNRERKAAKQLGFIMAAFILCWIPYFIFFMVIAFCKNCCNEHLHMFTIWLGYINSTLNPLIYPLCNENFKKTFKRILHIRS

Row | Compound | Ki
35 | O=C(O)C1=CCN(C2CCC3(Cc4ccccc4Oc4ccccc43)C2)CC1 (configuration not stated) | 50.1 nM
36 | O=C(O)C1(F)CCN(C2CC[C@]3(Cc4ccccc4Cc4ccccc43)C2)CC1 (some centres not stated) | 39.8 nM
37 | CN(C)C1CC[C@]2(Cc3ccccc3Cc3ccccc32)C1 (some centres not stated) | 3.98 nM

biological target: Cytochrome P450 2C19 (Homo sapiens, UniProt P33261); assay: Inhibition of human CYP2C19 transfected in bactosome expression system by spectrofluorimetry; type: ADME; details: not given; in short: as §2
Sequence (P33261 whole entry): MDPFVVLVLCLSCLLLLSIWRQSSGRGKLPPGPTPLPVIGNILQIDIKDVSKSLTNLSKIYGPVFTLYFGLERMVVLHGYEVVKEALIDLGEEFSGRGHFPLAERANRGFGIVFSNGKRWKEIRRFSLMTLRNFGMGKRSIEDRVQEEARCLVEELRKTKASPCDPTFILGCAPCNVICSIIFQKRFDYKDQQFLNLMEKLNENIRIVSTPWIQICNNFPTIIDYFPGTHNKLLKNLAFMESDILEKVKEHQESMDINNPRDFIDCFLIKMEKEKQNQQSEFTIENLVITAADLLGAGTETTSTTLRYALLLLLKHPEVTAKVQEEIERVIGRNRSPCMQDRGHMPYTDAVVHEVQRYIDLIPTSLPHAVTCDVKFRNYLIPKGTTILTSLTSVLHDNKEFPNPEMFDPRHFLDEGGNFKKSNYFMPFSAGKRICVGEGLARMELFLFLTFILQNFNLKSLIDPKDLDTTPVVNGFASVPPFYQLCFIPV

Row | Compound | IC50
38 | O=C(O)C1=CCN(C2CCC3(Cc4ccccc4Oc4ccccc43)C2)CC1 (configuration not stated) | > 10000 nM
39 | O=C(O)C1(F)CCN(C2CC[C@]3(Cc4ccccc4Cc4ccccc43)C2)CC1 (some centres not stated) | > 10000 nM

biological target: 5-hydroxytryptamine receptor 2A (Rattus norvegicus, UniProt P14842); assay: Displacement of [3H]ketanserin from 5HT2A receptor in Sprague-Dawley rat cortical membrane by liquid scintillation counting; details: not given
In short: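 Cerebral cortex membranes from male Sprague-Dawley rats (200-250 g), 50 μg/well. Incubated with 1 nM [3H]ketanserin in 50 mM Tris-HCl, 10 mM MgCl2, pH 7.4, for 1 h at 37 °C with shaking. Filtered on PEI-soaked GF/B and counted by scintillation. Nonspecific binding with 10 μM mianserin. Ki by Cheng-Prusoff; mean of two experiments in duplicate.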

Chain of 5-hydroxytryptamine receptor 2A (Rattus norvegicus, UniProt P14842) (P14842 whole entry): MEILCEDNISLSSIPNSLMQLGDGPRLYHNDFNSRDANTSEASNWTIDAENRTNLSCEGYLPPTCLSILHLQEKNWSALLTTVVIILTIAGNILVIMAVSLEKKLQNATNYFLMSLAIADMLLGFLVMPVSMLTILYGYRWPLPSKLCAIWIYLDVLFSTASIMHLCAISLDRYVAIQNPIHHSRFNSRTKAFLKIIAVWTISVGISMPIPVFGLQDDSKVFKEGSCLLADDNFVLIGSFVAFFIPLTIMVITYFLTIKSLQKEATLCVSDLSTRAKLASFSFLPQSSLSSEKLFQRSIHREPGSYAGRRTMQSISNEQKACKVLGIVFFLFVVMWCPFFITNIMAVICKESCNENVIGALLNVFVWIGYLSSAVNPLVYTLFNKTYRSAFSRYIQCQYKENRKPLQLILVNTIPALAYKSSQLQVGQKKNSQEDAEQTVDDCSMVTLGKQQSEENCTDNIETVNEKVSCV

Row | Compound | Ki
40 | O=C(O)C1=CCN(C2CCC3(Cc4ccccc4Oc4ccccc43)C2)CC1 (configuration not stated) | 105 nM
41 | O=C(O)C1(F)CCN(C2CC[C@]3(Cc4ccccc4Cc4ccccc43)C2)CC1 (some centres not stated) | 355 nM

biological target: Voltage-gated inwardly rectifying potassium channel KCNH2 (Homo sapiens, UniProt Q12809); assay: Displacement of [3H]dofetilide from human ERG by scintillation proximity assay; details: not given

Row | Compound | IC50
42 | O=C(O)C1(F)CCN(C2CC[C@]3(Cc4ccccc4Cc4ccccc43)C2)CC1 (some centres not stated) | > 39800 nM
